Results on 28 molecules are retold here after ChEMBL document CHEMBL4732138, “Evaluation of the Structure-Activity Relationship of Microtubule-Targeting 1,2,4-Triazolo[1,5-a]pyrimidines Identifies New Candidates for Neurodegenerative Tauopathies” (J Med Chem, 2021).

Common to all, as to type: cell-based
Assay [1] has as its target T1, Tubulin (Homo sapiens) (UniProt P68371+Q9H4B7+P0DPH7+P68366+Q13509+Q71U36+P04350+Q3ZCM7+P07437+P68363+Q9BQE3+Q6PEY2+Q13885+Q9BVA1+Q9BUF5). The assay can be described thus: Stabilization of microtubules in human QBI293 cells assessed as fold change in acetylated tubulin levels at 1 uM after 4 hrs by ELISA relative to DMSO. In outline: (§1)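 QBI293 cells were grown in DMEM with 10% FBS, 2 mM L-glutamine and penicillin/streptomycin, then plated at 6 × 10^5 cells/well and left overnight. Medium was replaced with fresh medium holding vehicle (DMSO) or compound, and cells were incubated 4 h. Whole-cell extract supernatants were protein-normalized by BCA assay. AcTub and α-tubulin were quantified by ELISA against standard curves. Values are fold-change over DMSO, analysed by one-way ANOVA.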
In general terms: In an ELISA, binding on a coated surface is turned into a signal by an enzyme label.

Assay [2] has as its target T1, Tubulin (Homo sapiens). The assay can be described thus: Stabilization of microtubules in human QBI293 cells assessed as fold change in acetylated tubulin levels at 10 uM after 4 hrs by ELISA relative to DMSO. A digest of the protocol: as §1
The target of assay [3] is T1, Tubulin (Homo sapiens). The assay can be described thus: Stabilization of microtubules in human QBI293 cells assessed as fold change in acetylated tubulin levels at 10 uM after 4 hrs by ELISA relative to cevipabulin.
Assay [4] concerns the target T1, Tubulin (Homo sapiens). Briefly: Stabilization of microtubules in human QBI293 cells assessed as increase in acetylated tubulin levels after 4 hrs by ELISA. A digest of the protocol: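 QBI293 cells are grown in DMEM with 10% FBS, 2 mM L-glutamine and penicillin/streptomycin, plated at 6 × 10^5 cells/well and incubated overnight. […] Acetyl- and total α-tubulin in whole-cell extract supernatants are measured by ELISA against standard curves, with protein by BCA. Values are fold-change over DMSO; AcTub is also given relative to 100 nM cevipabulin positive control. Significance is by one-way ANOVA.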

For assay [5], the target named is T1, Tubulin (Homo sapiens). The assay can be described thus: Stabilization of microtubules in human QBI293 cells assessed as fold change in alpha tubulin levels at 1 uM after 4 hrs by ELISA relative to DMSO. In outline:
as §1

Assay [6] concerns the target T1, Tubulin (Homo sapiens). Briefly: Stabilization of microtubules in human QBI293 cells assessed as fold change in alpha tubulin levels at 10 uM after 4 hrs by ELISA relative to DMSO. A digest of the protocol: as §1
Assay [7] addresses T1, Tubulin (Homo sapiens). The assay can be described thus: Stabilization of microtubules in human QBI293 cells assessed as fold change in acetylated tubulin levels at 1 uM after 4 hrs by ELISA relative to cevipabulin.

Consider `Fc1cc(F)c(-c2c(Cl)nc3ncnn3c2NC2CCC2)c(F)c1`, for which the fold change (FC) at Tubulin (Homo sapiens) [1] turned out to be 0.97; at Tubulin (Homo sapiens) [2], 1.75; at Tubulin (Homo sapiens) [3], 0.23; on Tubulin (Homo sapiens) [5], 0.94; on Tubulin (Homo sapiens) [6], 0.95; on Tubulin (Homo sapiens) [7] it was 0.13. Moreover, on Tubulin (Homo sapiens) [4], the Activity result was “Dose-dependent effect”.

In the case of `CC(C)Nc1c(-c2c(F)cc(F)cc2F)c(Cl)nc2ncnn12`, the fold change (FC) at Tubulin (Homo sapiens) [1] amounted to 1.15; at Tubulin (Homo sapiens) [2], 2.01; on Tubulin (Homo sapiens) [3] it was 0.27; at Tubulin (Homo sapiens) [5], 0.92; at Tubulin (Homo sapiens) [6], 0.98; on Tubulin (Homo sapiens) [7] it was 0.15. At Tubulin (Homo sapiens) [4], the Activity entry was “Dose-dependent effect”.

For the molecule `CC(C)[C@@H](C)Nc1c(-c2ccc(C#N)cc2F)c(Cl)nc2ncnn12` (stereo in doubt; 67), the fold change (FC) on Tubulin (Homo sapiens) [1] was found to be 2.79; on Tubulin (Homo sapiens) [2] it was 3.42; on Tubulin (Homo sapiens) [3], 0.75; at Tubulin (Homo sapiens) [5] it was 0.99; at Tubulin (Homo sapiens) [6], 0.93; on Tubulin (Homo sapiens) [7] it was 0.61.

Turning to `C[C@H](Nc1c(-c2ccc(F)cc2F)c(Cl)nc2ncnn12)C(F)(F)F`, the fold change (FC) at Tubulin (Homo sapiens) [1] turned out to be 1.54; at Tubulin (Homo sapiens) [2] it was 3.19; at Tubulin (Homo sapiens) [3] it was 0.27; on Tubulin (Homo sapiens) [5], 0.99; at Tubulin (Homo sapiens) [6] it was 0.86; at Tubulin (Homo sapiens) [7] it was 0.13. Further, the Activity result on Tubulin (Homo sapiens) [4] was “Dose-dependent effect”.

In the case of `C[C@H](Nc1c(-c2ccccc2F)c(Cl)nc2ncnn12)C(F)(F)F`, the fold change (FC) at Tubulin (Homo sapiens) [1] was 1.73; on Tubulin (Homo sapiens) [2] it was 3.56; at Tubulin (Homo sapiens) [3] it was 0.26; at Tubulin (Homo sapiens) [5], 1.09; on Tubulin (Homo sapiens) [6] it was 1.05; on Tubulin (Homo sapiens) [7], 0.13. On Tubulin (Homo sapiens) [4], the Activity entry is “Dose-dependent effect”.

Take `Nc1c(-c2c(F)cc(F)cc2F)c(Cl)nc2ncnn12`: the fold change (FC) at Tubulin (Homo sapiens) [1] is 1.18; on Tubulin (Homo sapiens) [2], 1.12; at Tubulin (Homo sapiens) [3] it was 0.08; on Tubulin (Homo sapiens) [5], 1.08; at Tubulin (Homo sapiens) [6], 1.05; on Tubulin (Homo sapiens) [7] it was 0.09.

For `C[C@H](Nc1c(-c2cc(F)cc(F)c2)c(Cl)nc2ncnn12)C(F)(F)F`, the fold change (FC) on Tubulin (Homo sapiens) [1] was found to be 1.52; at Tubulin (Homo sapiens) [2], 3.97; on Tubulin (Homo sapiens) [3], 0.3; at Tubulin (Homo sapiens) [5] it was 1.12; at Tubulin (Homo sapiens) [6], 1.12; on Tubulin (Homo sapiens) [7], 0.12. Also, the Activity entry on Tubulin (Homo sapiens) [4] was “Dose-dependent effect”.

As to `C[C@H](Nc1c(-c2c(F)cc(S(=O)(=O)CCCN(C)C)cc2F)c(Cl)nc2ncnn12)C(F)(F)F`, the fold change (FC) at Tubulin (Homo sapiens) [1] was found to be 1.13; at Tubulin (Homo sapiens) [2], 1.08; on Tubulin (Homo sapiens) [3], 0.23; at Tubulin (Homo sapiens) [5], 0.7; on Tubulin (Homo sapiens) [6] it was 1.07; at Tubulin (Homo sapiens) [7], 0.24.

As to `Fc1cc(F)c(-c2c(Cl)nc3ncnn3c2NCc2ccccc2)c(F)c1`, the fold change (FC) at Tubulin (Homo sapiens) [1] came to 1.05; on Tubulin (Homo sapiens) [2], 1.49; on Tubulin (Homo sapiens) [3], 0.22; at Tubulin (Homo sapiens) [5] it was 1; on Tubulin (Homo sapiens) [6], 1.06; on Tubulin (Homo sapiens) [7] it was 0.16. Also, the Activity entry at Tubulin (Homo sapiens) [4] is “Dose-dependent effect”.

As for `CCCNc1c(-c2c(F)cc(F)cc2F)c(Cl)nc2ncnn12`, the fold change (FC) on Tubulin (Homo sapiens) [1] turned out to be 1.15; on Tubulin (Homo sapiens) [2], 1.14; at Tubulin (Homo sapiens) [3] it was 0.26; at Tubulin (Homo sapiens) [5], 1.14; at Tubulin (Homo sapiens) [6], 0.86; at Tubulin (Homo sapiens) [7] it was 0.27.

Regarding `C[C@H](Nc1c(-c2c(F)cc(C#N)cc2F)c(Cl)nc2ncnn12)C(F)(F)F`, the fold change (FC) on Tubulin (Homo sapiens) [1] is 1.9; at Tubulin (Homo sapiens) [2] it was 3.56; on Tubulin (Homo sapiens) [3], 0.51; at Tubulin (Homo sapiens) [5], 0.94; on Tubulin (Homo sapiens) [6], 0.95; at Tubulin (Homo sapiens) [7], 0.27. For the same molecule, the Activity result on Tubulin (Homo sapiens) [4] is “Dose-dependent effect”.

For the molecule `Fc1cc(F)c(-c2c(Cl)nc3ncnn3c2NC2CC2)c(F)c1`, the fold change (FC) amounted to 1.17 on Tubulin (Homo sapiens) [1]; 1.27 on Tubulin (Homo sapiens) [2]; 0.07 at Tubulin (Homo sapiens) [3]; 1.2 at Tubulin (Homo sapiens) [5]; 1.26 at Tubulin (Homo sapiens) [6]; 0.07 at Tubulin (Homo sapiens) [7].

Turning to `N#Cc1cc(F)c(-c2c(Cl)nc3ncnn3c2N2CCCCCCC2)c(F)c1`, the fold change (FC) turned out to be 3.24 at Tubulin (Homo sapiens) [1]; 4.4 at Tubulin (Homo sapiens) [2]; 0.79 on Tubulin (Homo sapiens) [3]; 1.01 at Tubulin (Homo sapiens) [5]; 0.99 on Tubulin (Homo sapiens) [6]; 0.58 on Tubulin (Homo sapiens) [7].

`C[C@H](Nc1c(-c2c(F)cc(F)cc2F)c(Cl)nc2ncnn12)C(F)(F)F`: the Activity result on Tubulin (Homo sapiens) [4] is “Dose-dependent effect”.

Consider `C[C@H](Nc1c(Cc2c(F)cc(F)cc2F)c(Cl)nc2ncnn12)C(F)(F)F`, for which the fold change (FC) at Tubulin (Homo sapiens) [1] came to 1.26; at Tubulin (Homo sapiens) [2], 1.43; on Tubulin (Homo sapiens) [3], 0.1; at Tubulin (Homo sapiens) [5], 1.01; at Tubulin (Homo sapiens) [6] it was 1.05; on Tubulin (Homo sapiens) [7], 0.09.

`C[C@H](Nc1c(-c2ccc(C#N)cc2F)c(Cl)nc2ncnn12)C(F)(F)F`: the fold change (FC) at Tubulin (Homo sapiens) [1] worked out at 2.01; at Tubulin (Homo sapiens) [2] it was 3.64; at Tubulin (Homo sapiens) [3], 0.67; on Tubulin (Homo sapiens) [5], 1; at Tubulin (Homo sapiens) [6], 1; on Tubulin (Homo sapiens) [7], 0.37.

For the molecule `CC(C)[C@@H](Nc1c(-c2c(F)cc(F)cc2F)c(Cl)nc2ncnn12)C(F)(F)F`, on Tubulin (Homo sapiens) [4], the Activity result is “Dose-dependent effect”.

`CC(Oc1c(-c2c(F)cc(F)cc2F)c(Cl)nc2ncnn12)C(F)(F)F` (stereo not given): the fold change (FC) on Tubulin (Homo sapiens) [1] amounted to 0.91; at Tubulin (Homo sapiens) [2], 1.01; on Tubulin (Homo sapiens) [3], 0.21; on Tubulin (Homo sapiens) [5], 1.03; on Tubulin (Homo sapiens) [6], 1.04; on Tubulin (Homo sapiens) [7], 0.19.

Regarding `C[C@H](Nc1c(-c2c(F)cc(F)cc2F)c(Cl)nc2ncnn12)C(C)(C)C`, the Activity entry at Tubulin (Homo sapiens) [4] is “Dose-dependent effect”.

`Oc1c(-c2c(F)cc(F)cc2F)c(Cl)nc2ncnn12`: the fold change (FC) at Tubulin (Homo sapiens) [1] stood at 1.04; on Tubulin (Homo sapiens) [2], 1.03; on Tubulin (Homo sapiens) [3], 0.17; at Tubulin (Homo sapiens) [5], 1.06; at Tubulin (Homo sapiens) [6] it was 1.02; on Tubulin (Homo sapiens) [7] it was 0.17.

`CC(C)[C@H](C)Nc1c(-c2c(F)cc(F)cc2F)c(Cl)nc2ncnn12`: the Activity result on Tubulin (Homo sapiens) [4] is “Dose-dependent effect”.

In the case of `C[C@H](Nc1c(-c2c(F)cc([S@@+]([O-])CCCN(C)C)cc2F)c(Cl)nc2ncnn12)C(F)(F)F`, the fold change (FC) on Tubulin (Homo sapiens) [1] stood at 1.49; at Tubulin (Homo sapiens) [2], 1.39; on Tubulin (Homo sapiens) [3], 0.32; at Tubulin (Homo sapiens) [5] it was 1.22; at Tubulin (Homo sapiens) [6], 0.98; on Tubulin (Homo sapiens) [7], 0.34.

For `C[C@H](Nc1c(-c2c(F)cc([S+](C)[O-])cc2F)c(Cl)nc2ncnn12)C(F)(F)F` (stereo not given in full), the fold change (FC) at Tubulin (Homo sapiens) [1] was determined as 0.84; on Tubulin (Homo sapiens) [2], 0.87; on Tubulin (Homo sapiens) [3], 0.21; on Tubulin (Homo sapiens) [5] it was 0.96; at Tubulin (Homo sapiens) [6] it was 0.93; on Tubulin (Homo sapiens) [7], 0.21.

In the case of `C[C@H](Nc1c(-c2c(F)cc(S(C)(=O)=O)cc2F)c(Cl)nc2ncnn12)C(F)(F)F`, the fold change (FC) came out at 1.21 at Tubulin (Homo sapiens) [1]; 1.23 on Tubulin (Homo sapiens) [2]; 0.19 on Tubulin (Homo sapiens) [3]; 1.03 at Tubulin (Homo sapiens) [5]; 1.02 on Tubulin (Homo sapiens) [6]; 0.19 at Tubulin (Homo sapiens) [7].

Turning to `C[C@H](Nc1c(-c2c(F)cc(N)cc2F)c(Cl)nc2ncnn12)C(F)(F)F`, the fold change (FC) on Tubulin (Homo sapiens) [1] worked out at 0.94; on Tubulin (Homo sapiens) [2], 0.69; at Tubulin (Homo sapiens) [3], 0.13; on Tubulin (Homo sapiens) [5] it was 0.97; at Tubulin (Homo sapiens) [6], 0.96; on Tubulin (Homo sapiens) [7], 0.17.

`CC(C)(C)CNc1c(-c2c(F)cc(F)cc2F)c(Cl)nc2ncnn12`: the Activity result on Tubulin (Homo sapiens) [4] was “Dose-dependent effect”.

With `Fc1cc(F)c(-c2c(Cl)nc3ncnn3c2Nc2ccccc2)c(F)c1`, the fold change (FC) amounted to 1.14 at Tubulin (Homo sapiens) [1]; 1.05 at Tubulin (Homo sapiens) [2]; 0.08 on Tubulin (Homo sapiens) [3]; 1.1 at Tubulin (Homo sapiens) [5]; 0.96 at Tubulin (Homo sapiens) [6]; 0.09 at Tubulin (Homo sapiens) [7].

As to `CC(C)[C@@H](C)Nc1c(-c2ccc(C#N)cc2F)c(Cl)nc2ncnn12` (stereo in doubt; 68), the fold change (FC) at Tubulin (Homo sapiens) [1] stood at 2.15; at Tubulin (Homo sapiens) [2], 2.29; on Tubulin (Homo sapiens) [3], 0.5; on Tubulin (Homo sapiens) [5], 0.95; on Tubulin (Homo sapiens) [6], 0.92; on Tubulin (Homo sapiens) [7], 0.47.
